Experimental data from different studies.
Each line is one published result; the experiments were not run side by side.
MC4R: Melanocortin receptor 4 (MC4R, Homo sapiens, UniProt P32245)
SLC6A2: Sodium-dependent noradrenaline transporter (SLC6A2, Homo sapiens, UniProt P23975)
FPR1: fMet-Leu-Phe receptor (FPR1, Homo sapiens, UniProt P21462)
DNA dC->dU-editing enzyme APOBEC-3B: DNA dC->dU-editing enzyme APOBEC-3B (Homo sapiens, UniProt Q9UH17)

| Compound | target | test | system | setting | inhibition [%] |
| --- | --- | --- | --- | --- | --- |
| CNC(=O)c1cc(Oc2ccc(NC(=O)Nc3ccc(Cl)c(C(F)(F)F)c3)cc2)ccn1 | Fibroblast growth factor receptor 1 (FGFR1, Homo sapiens, UniProt P11362, V561M) | cell-free assay |  | 10 µM | 84 |
| O=C1N=C(N2CCCCN2)S/C1=C\c1ccc(F)cc1O | MC4R | ligand displacement, radioligand |  | 10 µM | < 10 |
| Fc1ccc(C(c2ccc(F)cc2)c2nnnn2CCCCN2CCN(CCCc3ccccc3)CC2)cc1 | SLC6A2 | transporter uptake, inhibitor | HEK293 | 1 µM | 86.4 |
| CC/C(=N\NC(=O)NCc1cccc(O)c1)c1ccc(O)c(C)c1O | Fibroblast growth factor receptor 4 (FGFR4, Homo sapiens, UniProt P22455, V550E) | enzyme activity, inhibitor |  | 0.1 µM | 1.5 |
| Clc1ccc(CC2CCN(CCCCn3nnnc3C(c3ccccc3)c3ccccc3)CC2)cc1Cl | SLC6A2 | transporter uptake, inhibitor | HEK293 | 1 µM | 63.9 |
| Cc1oc2cc(OC(=O)c3ccco3)ccc2c(=O)c1-c1ccccc1 | FPR1 | calcium signal, antagonist |  | 50 µM | 100 |
| O=c1c(-c2ccc(O)cc2)coc2c(OC3OC(CO)C(O)C(O)C3O)c(O)ccc12 (centres unmarked) | DNA dC->dU-editing enzyme APOBEC-3B | enzyme activity, inhibitor, fluorescence |  | 100 µM | 37.5 |
| COc1ccccc1-c1c(C(F)(F)F)oc2cc(OC(=O)C3CC3)ccc2c1=O | FPR1 | calcium signal, antagonist |  | 50 µM | 100 |
| Clc1ccc(C(c2ccccc2)c2nnnn2CCCCN2CCC(CCCc3ccccc3)CC2)cc1 (centres unmarked) | SLC6A2 | transporter uptake, inhibitor | HEK293 | 1 µM | 84.1 |
| COc1ccccc1-c1c(C(F)(F)F)oc2cc(OC(=O)c3ccco3)ccc2c1=O | FPR1 | calcium signal, antagonist |  | 50 µM | 100 |
| CC(CCC(=O)NCC(=O)O)C1CCC2C3C(O)CC4CC(O)CCC4(C)C3CC(O)C12C (centres unmarked) | DNA dC->dU-editing enzyme APOBEC-3B | enzyme activity, inhibitor, fluorescence |  | 100 µM | 23.7 |
| CC(=O)N[C@H]1CSSC[C@@H](C(=O)N[C@@H](Cc2c[nH]c3ccccc23)C(N)=O)NC(=O)[C@H](Cc2ccccc2)NC(=O)[C@H](CCCNC(=N)N)NC1=O | MC4R | ligand displacement, radioligand |  | 10 µM, 40 min | 0 |
| Clc1ccc(C(c2ccccc2)c2nnnn2CCCN2CCC(CCCc3ccccc3)CC2)cc1 (centres unmarked) | SLC6A2 | transporter uptake, inhibitor | HEK293 | 1 µM | 72.8 |
| Cc1nnc2sc(C(=O)NCc3ccc(S(=O)(=O)C(F)(F)F)cc3)c(N)c2c1C | Glutamate receptor ionotropic, NMDA 1 (Grin1, Rattus norvegicus, UniProt P35439) | ligand displacement, radioligand |  | 10 µM | 14 |
| Clc1ccc(C(c2ccccc2)c2nnnn2CCCCN2CCN(CCCc3ccccc3)CC2)cc1 (centres unmarked) | SLC6A2 | transporter uptake, inhibitor | HEK293 | 1 µM | 63.6 |
| Cc1ccc(Nc2nccc(N(C)c3ccc4c(C)n(C)nc4c3)n2)cc1S(N)(=O)=O | Serine/threonine-protein kinase Chk2 (CHEK2, Homo sapiens, UniProt O96017, R145W) | enzyme activity, inhibitor |  | 0.3 µM | -4 |
| Clc1ccc(C(c2ccccc2)c2nnnn2CCCCN2CCC(Cc3ccc(Cl)c(Cl)c3)CC2)cc1 (centres unmarked) | SLC6A2 | transporter uptake, inhibitor | HEK293 | 1 µM | 58.9 |
| COc1ccccc1-c1c(C(F)(F)F)oc2cc(OC(=O)C(C)C)ccc2c1=O | FPR1 | calcium signal, antagonist |  | 50 µM | 100 |
| c1ccc(CCC2CCN(CCCn3nnnc3C(c3ccccc3)c3ccccc3)CC2)cc1 | SLC6A2 | transporter uptake, inhibitor | HEK293 | 1 µM | 74.4 |
| CC(=O)c1nn(CC(=O)N2C[C@H](F)C[C@H]2C(=O)Nc2cccc(Br)n2)c2ccc(-c3cnc(C)nc3)cc12 | Plasma kallikrein (KLKB1, Homo sapiens, UniProt P03952) | enzyme activity, inhibitor |  | 10 µM | 20.8 |
| COC(=O)Nc1nc2ccc(C(=O)c3cccs3)cc2[nH]1 | DNA dC->dU-editing enzyme APOBEC-3B | enzyme activity, inhibitor, fluorescence |  | 100 µM | 25.9 |
| Cc1c(COc2c(F)cc(F)cc2F)c2c(n1C)C(=O)C=C(NCCCN(C)C)C2=O | Ribosyldihydronicotinamide dehydrogenase [quinone] (NQO2, Homo sapiens, UniProt P16083) | enzyme activity, inhibitor |  | 1 µM | 98 |
| CCN(CC)c1ccc(C2=NNC(=O)CC2C)cc1[N+](=O)[O-] (centres unmarked) | 3',5'-cyclic-AMP phosphodiesterase 4B (PDE4B, Homo sapiens, UniProt Q07343) | enzyme activity, inhibitor |  | 0.1 µM | 21 |
| CCN1CCN(Cc2ccc(NC(=O)c3ccc(C)c(Oc4ccnc5[nH]ccc45)c3)cc2C(F)(F)F)CC1 | Serine/threonine-protein kinase WNK4 (WNK4, Homo sapiens, UniProt Q96J92) | target engagement in cells, inhibitor, chemoproteomics | Huh-7 | 1 µM | -11.5 |
| CCCCCCc1cc2c(=O)c(-c3nc4ccccc4n3C)c(C)oc2cc1OC(C)=O | FPR1 | calcium signal, antagonist |  | 50 µM | 100 |
| Nc1ncnc2c1ncn2C1OC(COP(=O)(O)OP(=O)(O)O)C(O)C1O (centres unmarked) | DNA dC->dU-editing enzyme APOBEC-3B | enzyme activity, inhibitor, fluorescence |  | 100 µM | 41.8 |
| O=C(c1ccc(F)cc1)N(Cc1ccccc1)C1CCCCC1 | Cysteinyl leukotriene receptor 1 (CYSLTR1, Homo sapiens, UniProt Q9Y271) | ligand displacement |  | 10 µM | -7 |
| Fc1ccc(C(c2ccc(F)cc2)c2nnnn2CCCCN2CCC(CCCc3ccccc3)CC2)cc1 | SLC6A2 | transporter uptake, inhibitor | HEK293 | 1 µM | 48 |
| Cc1oc2cc(OC(=O)c3ccco3)ccc2c(=O)c1-c1nc2ccccc2n1C | FPR1 | calcium signal, antagonist |  | 50 µM | 100 |
